According to ChEMBL document CHEMBL5653631, “A Potent and Selective ULK1 Inhibitor Suppresses Autophagy and Sensitizes Cancer Cells to Nutrient Stress” (iScience, 2018):
Blank lines part the entries; values can stand above or below the compound they belong to.

Assays:
[1] = biological target: Serine/threonine-protein kinase Nek4 (Homo sapiens) (UniProt P51957); assay: Inhibition of human recombinant NEK4 at 500 nM related to control ULK1
[2] = biological target: T1, Serine/threonine-protein kinase Sgk3 (Homo sapiens) (UniProt Q96BR1); assay: Inhibition of human recombinant SGK3 at 500 nM related to control ULK1
T1 sequence (whole entry): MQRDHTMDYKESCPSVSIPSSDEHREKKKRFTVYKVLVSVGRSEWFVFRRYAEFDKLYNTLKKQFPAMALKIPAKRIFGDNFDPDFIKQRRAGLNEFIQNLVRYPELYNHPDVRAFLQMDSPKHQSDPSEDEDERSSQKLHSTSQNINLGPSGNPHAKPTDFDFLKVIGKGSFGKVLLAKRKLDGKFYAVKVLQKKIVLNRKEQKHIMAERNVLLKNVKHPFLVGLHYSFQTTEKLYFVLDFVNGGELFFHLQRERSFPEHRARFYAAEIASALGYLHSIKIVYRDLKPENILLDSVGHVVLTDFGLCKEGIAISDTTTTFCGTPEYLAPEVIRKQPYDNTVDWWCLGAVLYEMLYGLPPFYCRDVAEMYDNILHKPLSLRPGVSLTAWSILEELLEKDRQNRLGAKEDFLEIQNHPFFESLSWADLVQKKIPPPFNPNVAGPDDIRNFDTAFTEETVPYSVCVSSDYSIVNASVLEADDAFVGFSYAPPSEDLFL

[3] = biological target: SRSF protein kinase 2 (Homo sapiens) (UniProt P78362); assay: Inhibition of human recombinant SRPK2 at 500 nM in presence of ATP by radiometric assay relative to control
[4] = biological target: Wee1-like protein kinase (Homo sapiens) (UniProt P30291); assay: Inhibition of human recombinant Wee1 at 500 nM in presence of ATP by radiometric assay relative to control
[5] = biological target: Focal adhesion kinase 1 (Homo sapiens) (UniProt Q05397); assay: Inhibition of human recombinant FAK at 500 nM related to control ULK1
Sequence of Focal adhesion kinase 1 (Homo sapiens) (Q05397 2-1052 limits assumed): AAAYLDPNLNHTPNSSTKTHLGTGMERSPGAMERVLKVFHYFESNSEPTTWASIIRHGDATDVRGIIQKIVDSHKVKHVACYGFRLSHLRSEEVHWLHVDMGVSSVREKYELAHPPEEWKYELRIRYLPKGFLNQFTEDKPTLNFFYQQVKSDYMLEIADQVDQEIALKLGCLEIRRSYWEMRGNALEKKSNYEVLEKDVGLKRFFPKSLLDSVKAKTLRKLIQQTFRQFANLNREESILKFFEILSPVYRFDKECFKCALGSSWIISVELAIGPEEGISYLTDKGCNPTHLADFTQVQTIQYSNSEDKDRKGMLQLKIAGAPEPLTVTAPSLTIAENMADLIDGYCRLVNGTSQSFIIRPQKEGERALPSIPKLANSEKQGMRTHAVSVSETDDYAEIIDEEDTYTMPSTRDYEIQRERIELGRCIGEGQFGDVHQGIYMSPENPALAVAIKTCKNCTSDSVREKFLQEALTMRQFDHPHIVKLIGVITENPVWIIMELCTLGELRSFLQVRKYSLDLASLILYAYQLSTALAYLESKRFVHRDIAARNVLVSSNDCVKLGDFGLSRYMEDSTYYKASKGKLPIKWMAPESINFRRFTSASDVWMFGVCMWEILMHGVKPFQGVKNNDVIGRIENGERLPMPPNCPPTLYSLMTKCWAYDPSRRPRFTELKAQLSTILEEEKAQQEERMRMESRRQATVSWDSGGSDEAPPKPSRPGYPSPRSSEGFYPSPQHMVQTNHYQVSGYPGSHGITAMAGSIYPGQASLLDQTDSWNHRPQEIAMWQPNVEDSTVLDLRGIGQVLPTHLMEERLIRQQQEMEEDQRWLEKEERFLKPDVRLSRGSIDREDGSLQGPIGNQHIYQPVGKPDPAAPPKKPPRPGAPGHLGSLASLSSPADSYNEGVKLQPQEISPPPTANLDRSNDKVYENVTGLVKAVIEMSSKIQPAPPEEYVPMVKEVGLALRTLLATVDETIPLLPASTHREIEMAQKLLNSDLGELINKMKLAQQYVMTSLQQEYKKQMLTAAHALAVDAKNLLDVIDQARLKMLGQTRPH

[6] = biological target: Serine/threonine-protein kinase PLK2 (Homo sapiens) (UniProt Q9NYY3); assay: Inhibition of human recombinant PLK2 at 15 nM related to control ULK1
Sequence of Serine/threonine-protein kinase PLK2 (Homo sapiens) (Q9NYY3 whole entry, looked up): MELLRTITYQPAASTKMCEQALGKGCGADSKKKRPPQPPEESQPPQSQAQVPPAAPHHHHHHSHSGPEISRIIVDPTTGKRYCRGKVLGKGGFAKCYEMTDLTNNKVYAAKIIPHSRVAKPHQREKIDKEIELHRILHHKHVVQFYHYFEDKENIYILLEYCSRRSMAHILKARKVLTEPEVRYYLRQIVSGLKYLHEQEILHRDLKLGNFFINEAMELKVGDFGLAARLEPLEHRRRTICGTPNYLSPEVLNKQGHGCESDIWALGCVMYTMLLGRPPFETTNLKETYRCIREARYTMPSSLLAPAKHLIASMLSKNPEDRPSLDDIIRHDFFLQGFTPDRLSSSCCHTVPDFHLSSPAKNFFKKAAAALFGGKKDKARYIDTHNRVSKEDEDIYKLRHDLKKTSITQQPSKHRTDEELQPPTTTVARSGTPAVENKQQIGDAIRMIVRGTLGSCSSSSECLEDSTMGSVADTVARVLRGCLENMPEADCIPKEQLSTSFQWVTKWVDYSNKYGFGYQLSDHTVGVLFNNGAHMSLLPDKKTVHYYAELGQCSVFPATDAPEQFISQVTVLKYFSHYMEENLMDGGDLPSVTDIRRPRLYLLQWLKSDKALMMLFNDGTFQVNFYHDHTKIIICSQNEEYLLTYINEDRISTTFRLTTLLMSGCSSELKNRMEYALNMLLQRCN

[7] = biological target: T2, Serine/threonine-protein kinase BRSK2 (Homo sapiens) (UniProt Q8IWQ3); assay: Inhibition of human recombinant BRSK2 at 15 nM in presence of ATP by radiometric assay relative to control
T2 sequence (whole entry): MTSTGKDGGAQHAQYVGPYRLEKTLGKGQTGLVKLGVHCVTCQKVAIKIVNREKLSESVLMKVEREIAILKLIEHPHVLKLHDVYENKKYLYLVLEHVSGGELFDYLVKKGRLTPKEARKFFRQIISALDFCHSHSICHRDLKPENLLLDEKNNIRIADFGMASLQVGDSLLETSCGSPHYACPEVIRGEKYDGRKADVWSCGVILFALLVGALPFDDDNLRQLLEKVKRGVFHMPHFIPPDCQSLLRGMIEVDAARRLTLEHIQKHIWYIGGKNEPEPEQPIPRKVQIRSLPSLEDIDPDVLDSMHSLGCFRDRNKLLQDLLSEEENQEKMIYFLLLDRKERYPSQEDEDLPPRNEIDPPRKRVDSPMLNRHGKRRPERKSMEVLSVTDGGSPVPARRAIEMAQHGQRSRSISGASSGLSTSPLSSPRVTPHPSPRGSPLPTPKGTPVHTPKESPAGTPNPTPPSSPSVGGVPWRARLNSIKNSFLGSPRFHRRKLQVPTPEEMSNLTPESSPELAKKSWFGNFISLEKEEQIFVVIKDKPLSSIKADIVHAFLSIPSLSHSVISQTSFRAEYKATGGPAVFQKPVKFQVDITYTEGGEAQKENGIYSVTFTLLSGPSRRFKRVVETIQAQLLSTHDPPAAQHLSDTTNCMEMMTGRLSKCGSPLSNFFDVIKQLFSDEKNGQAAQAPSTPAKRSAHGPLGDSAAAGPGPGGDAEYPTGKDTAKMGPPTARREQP
How it was run: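 Recombinant human kinase panel (327 kinases) run as radiometric activity assays, each kinase in duplicate at one compound concentration. Activity remaining expressed relative to vehicle control; percent inhibition taken as 100% minus % activity remaining.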

[8] = biological target: Rhodopsin kinase GRK7 (Homo sapiens) (UniProt Q8WTQ7); assay: Inhibition of human recombinant GPRK7 at 15 nM related to control ULK1
Sequence of Rhodopsin kinase GRK7 (Homo sapiens) (Q8WTQ7 whole entry, looked up): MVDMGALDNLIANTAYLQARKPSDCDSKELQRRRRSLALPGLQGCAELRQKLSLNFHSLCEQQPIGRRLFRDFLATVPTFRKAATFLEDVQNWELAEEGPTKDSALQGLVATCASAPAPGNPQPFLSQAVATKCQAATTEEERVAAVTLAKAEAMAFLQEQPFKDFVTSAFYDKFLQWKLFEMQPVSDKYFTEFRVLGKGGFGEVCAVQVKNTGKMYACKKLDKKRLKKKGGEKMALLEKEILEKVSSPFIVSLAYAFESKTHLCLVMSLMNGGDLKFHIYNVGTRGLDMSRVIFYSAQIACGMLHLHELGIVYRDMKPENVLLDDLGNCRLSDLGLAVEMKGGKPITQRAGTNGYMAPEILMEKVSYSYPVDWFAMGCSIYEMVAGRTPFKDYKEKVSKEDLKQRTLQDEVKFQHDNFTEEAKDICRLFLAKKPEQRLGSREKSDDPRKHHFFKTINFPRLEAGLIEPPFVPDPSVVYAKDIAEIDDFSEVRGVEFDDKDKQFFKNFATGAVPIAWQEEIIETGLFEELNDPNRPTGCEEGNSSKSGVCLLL

[9] = biological target: Ephrin type-A receptor 4 (Homo sapiens) (UniProt P54764); assay: Inhibition of human recombinant EphA4 at 15 nM related to control ULK1
Sequence of Ephrin type-A receptor 4 (Homo sapiens) (P54764 whole entry): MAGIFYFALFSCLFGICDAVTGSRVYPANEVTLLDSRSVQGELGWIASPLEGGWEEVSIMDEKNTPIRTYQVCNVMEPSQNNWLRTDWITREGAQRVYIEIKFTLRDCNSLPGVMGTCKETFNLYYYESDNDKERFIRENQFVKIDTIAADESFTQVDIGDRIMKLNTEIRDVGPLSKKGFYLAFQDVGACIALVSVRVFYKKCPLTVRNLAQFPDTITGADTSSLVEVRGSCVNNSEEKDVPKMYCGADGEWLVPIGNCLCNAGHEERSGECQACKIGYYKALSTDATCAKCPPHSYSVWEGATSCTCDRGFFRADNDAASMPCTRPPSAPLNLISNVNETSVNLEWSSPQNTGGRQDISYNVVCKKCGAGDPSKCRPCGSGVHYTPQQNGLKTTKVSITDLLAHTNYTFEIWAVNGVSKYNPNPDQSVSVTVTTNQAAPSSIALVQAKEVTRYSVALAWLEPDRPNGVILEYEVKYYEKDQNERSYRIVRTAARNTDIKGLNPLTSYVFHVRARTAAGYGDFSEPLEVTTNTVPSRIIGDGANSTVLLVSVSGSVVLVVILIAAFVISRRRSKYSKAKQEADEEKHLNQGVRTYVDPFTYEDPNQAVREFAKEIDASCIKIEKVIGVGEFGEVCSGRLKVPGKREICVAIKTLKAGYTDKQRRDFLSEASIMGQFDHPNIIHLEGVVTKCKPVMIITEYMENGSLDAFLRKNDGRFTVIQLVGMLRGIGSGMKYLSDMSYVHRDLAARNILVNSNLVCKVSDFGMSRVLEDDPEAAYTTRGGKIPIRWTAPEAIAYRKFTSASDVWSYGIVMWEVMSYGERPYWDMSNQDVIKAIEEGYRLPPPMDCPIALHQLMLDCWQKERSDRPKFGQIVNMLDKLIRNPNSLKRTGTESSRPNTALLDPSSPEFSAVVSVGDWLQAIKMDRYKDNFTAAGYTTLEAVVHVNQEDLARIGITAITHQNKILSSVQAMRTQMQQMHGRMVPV

[10] = biological target: Receptor-type tyrosine-protein kinase FLT3 (Homo sapiens) (UniProt P36888); assay: Inhibition of human recombinant FLT3 at 15 nM in presence of ATP by radiometric assay relative to control
[11] = biological target: T3, Protein kinase C epsilon type (Homo sapiens) (UniProt Q02156); assay: Inhibition of human recombinant PKCe at 40 nM related to control ULK1
T3 sequence (whole entry): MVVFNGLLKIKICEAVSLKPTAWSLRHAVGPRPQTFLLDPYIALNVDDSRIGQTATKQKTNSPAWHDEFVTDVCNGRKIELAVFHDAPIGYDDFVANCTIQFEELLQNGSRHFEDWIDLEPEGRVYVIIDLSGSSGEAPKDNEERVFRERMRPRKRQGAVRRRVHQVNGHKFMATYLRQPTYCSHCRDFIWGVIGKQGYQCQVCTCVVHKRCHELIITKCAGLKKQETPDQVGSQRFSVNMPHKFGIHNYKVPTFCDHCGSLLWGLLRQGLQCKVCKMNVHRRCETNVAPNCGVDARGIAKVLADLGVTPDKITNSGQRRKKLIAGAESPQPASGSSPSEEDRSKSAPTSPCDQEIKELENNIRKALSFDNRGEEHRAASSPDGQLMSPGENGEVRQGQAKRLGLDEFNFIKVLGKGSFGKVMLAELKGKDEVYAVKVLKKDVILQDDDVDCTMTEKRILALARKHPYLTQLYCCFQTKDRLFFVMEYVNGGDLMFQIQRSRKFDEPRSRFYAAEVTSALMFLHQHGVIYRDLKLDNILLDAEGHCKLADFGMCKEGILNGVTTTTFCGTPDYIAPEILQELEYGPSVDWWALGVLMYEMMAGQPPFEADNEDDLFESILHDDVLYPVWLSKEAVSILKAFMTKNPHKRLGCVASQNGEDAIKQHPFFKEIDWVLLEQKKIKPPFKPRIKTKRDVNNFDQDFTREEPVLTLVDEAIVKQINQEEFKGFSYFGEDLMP

[12] = biological target: Ribosomal protein S6 kinase alpha-5 (Homo sapiens) (UniProt O75582); assay: Inhibition of human recombinant MSK1 at 40 nM in presence of ATP by radiometric assay relative to control
Sequence of Ribosomal protein S6 kinase alpha-5 (Homo sapiens) (O75582 whole entry, looked up): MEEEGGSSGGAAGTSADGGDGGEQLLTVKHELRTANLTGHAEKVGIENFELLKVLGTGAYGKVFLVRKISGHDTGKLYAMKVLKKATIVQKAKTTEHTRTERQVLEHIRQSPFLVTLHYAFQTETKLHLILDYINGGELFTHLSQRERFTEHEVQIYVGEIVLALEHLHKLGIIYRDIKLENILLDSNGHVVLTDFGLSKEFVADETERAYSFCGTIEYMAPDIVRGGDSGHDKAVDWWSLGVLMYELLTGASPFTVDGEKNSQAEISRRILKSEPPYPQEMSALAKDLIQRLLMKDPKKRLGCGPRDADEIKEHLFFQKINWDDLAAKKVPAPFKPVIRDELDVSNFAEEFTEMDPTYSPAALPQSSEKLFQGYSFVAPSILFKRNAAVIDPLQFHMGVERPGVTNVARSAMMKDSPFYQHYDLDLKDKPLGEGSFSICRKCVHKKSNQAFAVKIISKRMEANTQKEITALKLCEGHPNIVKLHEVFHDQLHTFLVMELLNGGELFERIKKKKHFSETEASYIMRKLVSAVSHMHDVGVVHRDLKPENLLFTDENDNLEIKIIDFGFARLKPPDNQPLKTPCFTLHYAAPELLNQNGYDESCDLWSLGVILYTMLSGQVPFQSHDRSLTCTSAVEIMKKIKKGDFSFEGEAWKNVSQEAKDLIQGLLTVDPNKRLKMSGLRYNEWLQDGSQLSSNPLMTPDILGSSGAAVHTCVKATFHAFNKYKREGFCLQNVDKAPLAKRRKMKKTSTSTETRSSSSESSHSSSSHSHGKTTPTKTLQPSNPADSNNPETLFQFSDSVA

Sequence of Serine/threonine-protein kinase Nek4 (Homo sapiens) (P51957 whole entry, looked up): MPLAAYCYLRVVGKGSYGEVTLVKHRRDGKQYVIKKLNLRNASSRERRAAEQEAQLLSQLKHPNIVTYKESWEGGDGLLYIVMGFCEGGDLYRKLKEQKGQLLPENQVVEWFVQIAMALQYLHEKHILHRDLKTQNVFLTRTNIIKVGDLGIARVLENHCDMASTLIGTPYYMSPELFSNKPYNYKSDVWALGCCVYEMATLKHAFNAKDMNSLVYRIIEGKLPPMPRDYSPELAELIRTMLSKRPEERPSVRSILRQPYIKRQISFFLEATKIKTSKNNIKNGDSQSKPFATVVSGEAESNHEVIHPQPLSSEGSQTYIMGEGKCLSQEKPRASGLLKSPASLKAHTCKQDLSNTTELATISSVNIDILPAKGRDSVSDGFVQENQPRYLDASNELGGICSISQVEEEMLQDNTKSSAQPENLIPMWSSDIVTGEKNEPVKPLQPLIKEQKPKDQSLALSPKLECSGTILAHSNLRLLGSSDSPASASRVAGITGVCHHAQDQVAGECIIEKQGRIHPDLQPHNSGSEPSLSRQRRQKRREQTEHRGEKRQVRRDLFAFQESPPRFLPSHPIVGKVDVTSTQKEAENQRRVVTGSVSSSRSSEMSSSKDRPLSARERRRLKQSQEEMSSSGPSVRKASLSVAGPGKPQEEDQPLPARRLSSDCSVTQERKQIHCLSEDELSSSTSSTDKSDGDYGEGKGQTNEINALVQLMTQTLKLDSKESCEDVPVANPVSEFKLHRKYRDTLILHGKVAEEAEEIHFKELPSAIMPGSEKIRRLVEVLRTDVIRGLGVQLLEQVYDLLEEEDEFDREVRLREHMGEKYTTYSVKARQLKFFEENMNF

fold change (FC) [1]: 0.31
fold change (FC) [2]: 0.01
inhibition [3]: 5%
inhibition [4]: 16%
fold change (FC) [5]: 0.96
SMILES: CNC(=O)c1ccccc1Oc1nc(Nc2cc(OC)c(OC)c(OC)c2)ncc1Br

fold change (FC) [6]: 0.05
inhibition [7]: 25%
fold change (FC) [8]: 0
fold change (FC) [9]: 0
inhibition [10]: 68%
SMILES: CC(C)[C@H](NC(=O)c1cc(-c2cnn3cc(-c4ccc(OCCN5CCCCC5)cc4)cnc23)cs1)C(F)(F)F

fold change (FC) [11]: 0
inhibition [12]: 0%
SMILES: O=C(N[C@@H](C1CC1)C(F)(F)F)c1cc(-c2cnn3cc(-c4ccc(F)cc4)cnc23)cs1
